SR-BI DiI-HDL act: activators of SR-BI mediated HDL lipid uptake. hit rate 0.096% among 320,000. AID 504775. activation, % at 12.5 µM. CHO ldlA[mSR-BI] cells, DiI-HDL uptake fluorescence, 3 h; 100 = double the neutral-control signal;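 active = mean replicate activation of at least 60% and every replicate at or above 60%; inconclusive = mean or all-replicate condition met, but not both; inactive = mean below 60% and not all replicates reaching 60%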;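 also: 0% = median plate neutral-control signal and 100% = twice that signal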
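Material: SR-BI-overexpressing, LDLR-lacking CHO cells; schedule: compound exposure 3 h, 37 °C; reagent: DiI-labelled HDL at 10 µg/mL final; technique: bottom-read fluorescence, 550/595 nm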
MITF TRPM1 HTS: MITF TRPM1 promoter activation in melanoma cells; SK-MEL-5 TRPM1-promoter luciferase, 24 h; % of positive control, neutral wells = 0; activation, % at 12.5 µM; hit rate 0.75% among 300,000;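 active = mean activation of at least 80% with every replicate also reaching 80%; inconclusive = mean reaches 80% but some replicate falls short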;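 also: 0% = neutral control wells and 100% = parthenolide positive control wells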
SR-BI HDL uptake: blocks mouse SR-BI lipid uptake from DiI-HDL; ldlA[mSR-BI] CHO cells, DiI-HDL uptake fluorescence, 3 h; AID 488896; inhibition, % at 12.5 µM; Q61009; hit rate 0.96% among 320,000;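 active = mean replicate inhibition of at least 70% and a set share of replicates each scoring 70 or more; inconclusive = meets just one of the two criteria; inactive = fails both criteria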;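 also: 0% = median of neutral control wells and 100% = median of positive control wells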
Target sequence (Q61009 whole entry, looked up): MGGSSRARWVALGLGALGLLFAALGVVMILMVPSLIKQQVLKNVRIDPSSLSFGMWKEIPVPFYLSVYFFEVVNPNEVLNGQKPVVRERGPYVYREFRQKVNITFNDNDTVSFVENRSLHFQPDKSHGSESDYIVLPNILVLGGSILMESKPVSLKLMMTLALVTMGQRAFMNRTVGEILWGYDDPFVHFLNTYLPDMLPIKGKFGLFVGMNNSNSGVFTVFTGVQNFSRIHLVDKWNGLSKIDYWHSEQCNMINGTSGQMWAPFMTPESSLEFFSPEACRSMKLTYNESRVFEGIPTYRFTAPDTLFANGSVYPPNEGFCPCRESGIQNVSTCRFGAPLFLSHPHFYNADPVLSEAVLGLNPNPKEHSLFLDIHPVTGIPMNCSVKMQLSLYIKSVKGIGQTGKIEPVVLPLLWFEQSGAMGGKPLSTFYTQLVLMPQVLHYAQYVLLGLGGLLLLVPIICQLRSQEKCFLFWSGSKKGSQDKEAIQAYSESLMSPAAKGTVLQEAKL
HSF-1 act: increases HSF-1 driven luciferase reporter signal. NIH3T3-HGL HSF-1 luciferase reporter, MG132, 8 h; 100% = twice DMSO control signal. activation, % at 9 µM. hit rate 1.7% among 300,000. AID 504408;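 active = mean replicate activation of at least 50% with a set share of replicates each reaching 50%; inconclusive = only one of those two conditions met; inactive = mean below 50% and too few replicates reaching it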;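 also: 0% = median of the neutral control wells and 100% = twice that signal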
Wnt bcat act: Wnt/beta-catenin pathway activation; Wnt/beta-catenin reporter cell assay, activator, plate reader; activation, % at 9.35 µM; hit rate 1.2% among 300,000; in the data active = activation above about 30%, passing the limit was not always enough; inconclusive = no clear call, values can overlap the other calls;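 also: 0% = neutral control wells and 100% = positive control wells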
Active calls of the source: *; ? = inconclusive; · = not tested or not shown. In the library only some 3.6% were active in any assay of this set; here they are far more common.

SMILES	SR-BI DiI-HDL act	MITF TRPM1 HTS	SR-BI HDL uptake	HSF-1 act	Wnt bcat act
O=C(CSc1nnc(Nc2ccccc2)s1)Nc1ccc(S(=O)(=O)N2CCOCC2)cc1	-7.8	-13.7	7.8	6.5	·
CCCc1ccc(-c2cc(NC(=O)CSc3nnc(N)s3)n(-c3ccccc3)n2)cc1	-12.1	76.4	12.1	61.4*	-1.3
Cc1cc2n(n1)SC(Nc1cccc3ccccc13)N2 (configuration not stated)	-17.1	0.8	17.1	?	47.1*
COc1ccc(Cn2c(CCC(=O)Nc3ccc(C)cc3)nc3cccnc32)cc1	-13.9	0.2	13.9	54.3*	-6.3
COc1ccc(NC(=O)C#Cc2ccccc2)cc1	6.6	·	-6.6	54.2*	14.3
CCOC(=O)Cc1csc(N/N=C/c2cccc([N+](=O)[O-])c2)n1	-23.3	24.1	23.3	-4.5	-0.9
O=C(Nc1cccnc1)c1ccccc1Oc1ccccc1	-17.7	-14.2	17.7	-5.7	·
Cc1ccc(NC(=O)c2cc(C(=O)c3cc(Cl)ccc3O)cn(-c3ccc(C)cc3)c2=O)cc1	-83.0	-7.8	83.0*	6.0	-2.4
Cc1ccc(O)c(-c2cc(C(=O)Nc3cccnc3)[nH]n2)c1	·	214.6*	·	-26.1	60.4*
O=C(N[C@H](C(=O)N1CCC[C@H]1C(=O)NC1CCCC1)C1CCCCC1)c1ccco1	·	·	·	·	2.5
COC(=O)c1sccc1NC(=O)Nc1ccc(F)cc1	-33.5	5.0	33.5	70.0*	-3.5
COC(=O)Cc1nnn2c1[C@@H](C)[C@@H](c1ccccc1Br)OC[C@@H]2c1ccccc1	·	·	·	·	1.0
O=C(CSc1nnc(-c2ccccc2)n1-c1ccccc1)c1cccs1	-11.5	5.0	11.5	20.0	-4.3
CC(=O)Nc1ccc(NC(=O)CN(c2cccc(C)c2)S(C)(=O)=O)cc1	2.8	-4.2	-2.8	10.1	·
O=C(Nc1ccc(F)cc1F)Nc1sccc1-c1nc2ccccc2s1	-58.2	·	58.2	2.9	0.2
COc1ccc(C(=O)Nc2sc(C)c(-c3ccccc3)c2C#N)cc1OC	-85.0	40.0	85.0*	-3.4	·
O=C(CSC1=NCCN1)NC12CC3CC(CC(C3)C1)C2	-73.2	-20.6	73.2*	1.6	·
C=CCCC1CN(Cc2ccc(OC)cc2)S(=O)(=O)c2c(cccc2N2CCCCC2)O1 (configuration not stated)	·	·	·	·	-3.0
CNC(=S)N/N=C/c1cn(CCOc2ccccc2OC)c2ccccc12	-60.3	-6.5	60.3	44.8	·
Cn1cc(CNCc2cn[nH]c2-c2ccc(F)cc2)c(-c2ccc3c(c2)OCCO3)n1	13.2	-1.2	-13.2	29.3	36.9*
O=C(Nc1ccccc1F)c1csc([C@@H]2C[C@H](O)[C@@H](CO)O2)n1	·	·	·	·	-2.9
CC(C)CC1OC(C(C)C)Cc2[nH]c(=S)[nH]c(=O)c21 (configuration not stated)	·	·	·	·	-1.4
COCCCNc1nc2nonc2nc1N1CCN(C2CCCC2)CC1	-17.9	1.6	17.9	1.1	0.2
O=C1c2ccccc2C(=O)C1c1ccc(Br)cc1	6.8	47.6	-6.8	7.5	4.6
CCCCN(CCCC)c1ncnc2nc[nH]c12	-6.8	0.9	6.8	-31.5	1.4
SMILES	SR-BI DiI-HDL act	MITF TRPM1 HTS	SR-BI HDL uptake	HSF-1 act	Wnt bcat act
COc1cccc(OCc2cc(C(=O)N(C)Cc3nc4ccccc4[nH]3)no2)c1	-32.1	66.3	32.1	61.2*	24.9
CCOC(=O)C(C(=O)OCC)C(Nc1ccc(Br)cc1)c1ccccc1 (configuration not stated)	4.6	·	-4.6	300.8*	3.9
CCc1ccc(/C(C)=N/Nc2cc(Cl)nc(C)n2)cc1	-78.6	17.7	78.6*	-13.4	-0.8
CCC(C(=O)Nc1c(C)cccc1C)n1c(-c2ccc(=O)[nH]c2)nc2ccccc21 (configuration not stated)	·	·	·	·	-1.0
COc1cc(OC)cc(C(=O)NNC(=O)C2CCC2)c1	·	·	·	·	-0.4
Cc1ccc(CSc2ccc(-c3cccs3)nn2)cc1	32.5	108.6*	-32.5	-5.1	·
CC1(C(=O)NS(=O)(=O)C2CC2)CCCN(C(=O)c2cccnc2Oc2ccccc2)C1 (configuration not stated)	·	·	·	·	-0.5
Cc1c(CC(=O)N2CCN(C(=O)C3COc4ccccc4O3)CC2)c(=O)oc2cc(O)c(Cl)cc12 (configuration not stated)	5.7	-3.6	-5.7	9.0	0.1
CCN(CC)C(=O)Cn1nc(-c2ccncc2)nc1SCC(=O)Nc1ccc(OC)cc1	-3.7	-12.5	3.7	58.1*	-3.5
Cc1cc(NC(=O)c2ccc(F)cc2)n(-c2ccccc2)n1	-12.5	0.3	12.5	13.5	-1.3
O=C(Nc1ccc(F)c(Cl)c1)c1ccc2c(c1)OCO2	-1.5	·	1.5	21.3	0.1
COc1ccc2cc(C(=O)N3CCc4ccccc43)[nH]c2c1	-53.7	39.4	53.7	52.2*	46.1*
CC(C)c1nc2oc3c(NCC4CCCO4)ncnc3c2c2c1COC(C)(C)C2 (configuration not stated)	-7.0	-3.6	7.0	5.2	·
CCCCC[C@H](C)N1C[C@H](COCc2ccccc2)Oc2cc(N3CC[C@@H](N(C)C)C3)ccc2S1(=O)=O	·	·	·	·	-7.4
C/C(=N/OC(=O)CC(C)C)c1cc(-c2ccc(Cl)cc2)no1	-9.9	86.3*	9.9	22.4	6.7
C[C@@H]1CN([C@@H](C)CO)S(=O)(=O)c2ccc(Br)cc2O[C@H]1CN(C)C(=O)Nc1ccc(C(F)(F)F)cc1	·	·	·	·	-0.6
COc1ccc(-c2csc(N3CCN(c4cc5c(cc4Cl)nc(-c4ccncc4)n5CCOCCO)CC3)n2)cc1	-60.5	-9.2	60.5	2.5	-7.7
COc1ccccc1C(=O)O/N=C(\N)c1ccccc1Cl	14.5	41.2	-14.5	69.6*	70.4*
COc1ccc(CCCN2CCC(CN3CCNC(=O)C3=O)CC2)cc1OC	2.7	-4.4	-2.7	·	0.5
Cc1ccc(NC(=O)n2ncc3c(C)cccc32)c(C)c1	-7.2	51.9	7.2	56.7*	10.2
COc1ccc(-c2cc3nc(C)cc(C)n3n2)cc1	-23.8	52.9	23.8	27.5	-4.6
CCOC(=O)[C@]12CCC=C1N(Cc1ccc3c(c1)OCO3)C(=O)[C@H](CC(=O)NCCCOC)C2	·	·	·	·	0.2
Cc1ccc(-n2nnc(-c3ccnc4ccccc34)n2)cc1	2.1	93.6*	6.8	27.6	40.3*
CCOc1ccc2nc(NC(=O)Nc3ccccc3)sc2c1	-51.1	63.5	51.1	73.6*	·
CCc1nc2ccc(C(=O)N3CCCCC3)cn2c1N(C)CCCc1ccccc1	·	·	·	·	-1.1
SMILES	SR-BI DiI-HDL act	MITF TRPM1 HTS	SR-BI HDL uptake	HSF-1 act	Wnt bcat act
COc1cc(-c2nc(-c3ccc4c(c3)-c3ccccc3S4(=O)=O)c(-c3ccccc3)[nH]2)cc(OC)c1O	12.3	·	-12.3	65.1*	7.0
COc1ccc(-c2oc3ccccc3c2C#Cc2cncn2C)cc1	-78.9	8.1	78.9*	·	-1.0
CCOc1ccc(OCC)c(NS(=O)(=O)c2cccc3nsnc23)c1	409.6*	·	-409.6	3.7	3.5
CC(C)CNC(=O)NC(=O)COC(=O)C1CSC2(c3ccc(F)cc3)CCC(=O)N12 (configuration not stated)	17.1	2.6	-17.1	-3.6	-9.4
Cc1cccc(NC(=O)c2sc3nc(N)c(C#N)cc3c2N)c1	-8.8	106.3*	8.7	18.8	·
Nc1ccc(Nc2nc(-c3cccs3)cs2)cc1	-99.9	75.1	99.9*	4.8	7.7
CCc1ccccc1NC(=O)Nc1ccsc1C(=O)OC	-21.1	-11.6	21.1	14.8	0.6
CC(=O)Nc1ccc(CN2C(=O)C(CCc3ccccc3)ON=C2c2cnccn2)cc1 (configuration not stated)	·	·	·	·	7.3
O=C(Nc1nccs1)c1ccc(-c2cccc([N+](=O)[O-])c2)o1	-57.4	58.9	57.5	46.1	59.9*

Assay outcomes as filed in PubChem.
